ChEMBL document CHEMBL1124527, “2(1H)-quinolinones with cardiac stimulant activity. 3. Synthesis and biological properties of 6-imidazol-1-yl derivatives” (1989)

Key:
Canis familiaris [1] = experiment: Inotropic potencies relative to 4-[4-[2-(1,1-dioxo-2-isothiazolidinyl)ethyl]-1-piperidinyl]-6,7-dimethoxyquinazoline (50 ug/kg) in anesthetized dog; assay type: functional, Canis lupus familiaris
Summary of the method: (§1)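 Dogs were anesthetized and intubated. Compound was given through a saphenous vein cannula, in 0.9% saline, 0.5 h after the standard quinazoline at 50 µg/kg, following a 0.75 h equilibration. The cycle was repeated once control levels returned, with at least 0.5 h between doses. LVP was recorded by a Millar catheter via the carotid artery and differentiated to dP/dtmax. Results are % increase in dP/dtmax, and also potency relative to the standard in the same dog: (%drug/%standard)×(dose standard/dose drug).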

Canis familiaris [2] = experiment: 0.125 mg/kg of compound was administered orally to conscious adult Beagle dogs (n=4) and the effects on cardiac contractility was determined after 3 hr; assay type: functional, Canis lupus familiaris, Heart
Summary of the method: (§2)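 Conscious dogs (n = 4) were dosed orally by gavage with a solution of compound. The QA interval is the time in ms from the ECG R wave to the up-stroke of the arterial pressure pulse, measured by computer. Recordings were taken every 0.16 h from 0.5 h predose to 4 h postdose. Each point is the mean of six consecutive 8-s sets. Results are the change from the mean predose value, as mean ± SEM.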

Canis familiaris [3] = experiment: Positive inotropic activity after intravenous administration of 10 ug/kg (dose) to anesthetized dog; assay type: functional, Canis lupus familiaris; summary of the method: as §1
Canis familiaris [4] = experiment: 0.125 mg/kg of compound was administered orally to conscious adult Beagle dogs and the effects on cardiac contractility was determined after 1 hr; assay type: functional, Canis lupus familiaris, Heart; summary of the method: as §2
Canis familiaris [5] = experiment: Positive inotropic activity after intravenous administration of 50 ug/kg (dose) to anesthetized dog; assay type: functional, Canis lupus familiaris; summary of the method: as §1
Canis familiaris [6] = experiment: 0.5 mg/kg of compound was administered orally to conscious adult Beagle dogs (n=4) and the effects on cardiac contractility was determined after 3 hr; assay type: functional, Canis lupus familiaris, Heart; summary of the method: as §2
Canis familiaris [7] = experiment: 0.5 mg/kg of compound was administered orally to conscious adult Beagle dogs and the effects on cardiac contractility was determined after 1 hr; assay type: functional, Canis lupus familiaris, Heart; summary of the method: as §2
Canis familiaris [8] = experiment: 0.25 mg/kg of compound was administered orally to conscious adult Beagle dogs (n=4) and the effects on cardiac contractility was determined after 3 hr; assay type: functional, Canis lupus familiaris, Heart; summary of the method: as §2
Canis familiaris [9] = experiment: 0.25 mg/kg of compound was administered orally to conscious adult Beagle dogs and the effects on cardiac contractility was determined after 1 hr; assay type: functional, Canis lupus familiaris, Heart; parameters: unit: ms; summary of the method: as §2
Canis familiaris [10] = experiment: Positive inotropic activity after intravenous administration of 50 ug/kg (dose) to anesthetized dogs; assay type: functional, Canis lupus familiaris; summary of the method: as §1
Canis familiaris [11] = experiment: 2.0 mg/kg of compound was administered orally to conscious adult Beagle dogs and the effects on cardiac contractility was determined after 1 hr; assay type: functional, Canis lupus familiaris, Heart; summary of the method: as §2
Canis familiaris [12] = experiment: 2.0 mg/kg of compound was administered orally to conscious adult Beagle dogs (n=4) and the effects on cardiac contractility was determined after 3 hr; assay type: functional, Canis lupus familiaris, Heart; summary of the method: as §2
Canis familiaris [13] = experiment: Positive inotropic activity after intravenous administration of 25 ug/kg (dose) to anesthetized dog; assay type: functional, Canis lupus familiaris
Canis familiaris [14] = experiment: 0.25 mg/kg compound was administered orally to conscious adult Beagle dogs (n=4) and the effects on cardiac contractility was determined after 3 hr; assay type: functional, Canis lupus familiaris, Heart; summary of the method: as §2
Canis familiaris [15] = experiment: Positive inotropic activity after intravenous administration of 12.5 ug/kg (dose) to anesthetized dog; assay type: functional, Canis lupus familiaris; summary of the method: as §1
Canis familiaris [16] = experiment: 0.25 mg/kg of compound was administered orally to conscious adult Beagle dogs and the effects on cardiac contractility was determined after 3 hr; assay type: functional, Canis lupus familiaris, Heart; summary of the method: as §2

SMILES | Relative inotropic potency (Canis familiaris [1]) | Increase in dP/dTmax (Canis familiaris [3]) | Increase in dP/dTmax (Canis familiaris [5]) | other results
Cc1cc(-n2cc(C#N)nc2C)cc2ccc(O)nc12 | 3 | 30% | – | Decrease in QA interval (Canis familiaris [2]): 15; Decrease in QA interval (Canis familiaris [4]): 15
Cc1nc(C)n(-c2cc(C)c3nc(O)ccc3c2)c1S(C)(=O)=O | 0.1 | – | 5% | –
Cc1cn(-c2cc(C)c3nc(O)ccc3c2)c(-c2ccccc2)n1 | 0.3 | – | 15% | –
Cc1cc(-n2cc(C(=O)c3ccccc3)nc2C)cc2ccc(O)nc12 | 0.5 | – | 31% | –
CSc1c(C)nc(C)n1-c1cc(C)c2nc(O)ccc2c1 | 0.9 | – | 28% | –
Cc1nc(C)n(-c2cc(C)c3nc(O)ccc3c2)c1[S+](C)[O-] (stereo not given) | 0.2 | – | 7% | –
Cc1cn(-c2cc(C)c3nc(O)ccc3c2)c(I)n1 | 5.7 | 59% | – | –
CC(=O)c1nc(C)cn1-c1cc(C)c2nc(O)ccc2c1 | 0.3 | – | 15% | –
Cc1nc(C)n(-c2cc(C)c3nc(O)ccc3c2)c1I | 0.5 | – | 17% | –
Cc1cc(-n2cc(-c3ccccc3)nc2C)cc2ccc(O)nc12 | 2.4 | 15% | – | Decrease in QA interval (Canis familiaris [6]): 10; Decrease in QA interval (Canis familiaris [7]): 13
Cc1cn(-c2cc(C)c3nc(O)ccc3c2)c(C#N)n1 | 4.1 | 53% | – | Decrease in QA interval (Canis familiaris [8]): 15; Decrease in QA interval (Canis familiaris [9]): 15
Cc1cc(-n2cc(Cl)nc2C)cc2ccc(O)nc12 | 5.6 | 50% | – | –
Cc1nc(C)n(-c2cc(C)c3nc(O)ccc3c2)c1Br | 0.7 | – | – | Increase in dP/dTmax (Canis familiaris [10]): 26%; Decrease in QA interval (Canis familiaris [11]): 12; Decrease in QA interval (Canis familiaris [12]): 13
Cc1cc(-n2cc(I)nc2C)cc2ccc(O)nc12 | 2.6 | 11% | – | –
CCC(=O)c1cn(-c2cc(C)c3nc(O)ccc3c2)c(C)n1 | 0.9 | – | 29% | –
CC(=O)c1c(C)nc(C)n1-c1cc(C)c2nc(O)ccc2c1 | 0.4 | – | 16% | Decrease in QA interval (Canis familiaris [11]): 6; Decrease in QA interval (Canis familiaris [12]): 10
CC(=O)c1cn(-c2cc(C)c3nc(O)ccc3c2)c(C)n1 | 2.6 | 36% | – | Decrease in QA interval (Canis familiaris [8]): 19; Decrease in QA interval (Canis familiaris [9]): 17
CSc1cn(-c2cc(C)c3nc(O)ccc3c2)c(C)n1 | 5 | 53% | – | –
Cc1cc(-n2cc([S+](C)[O-])nc2C)cc2ccc(O)nc12 (stereo not given) | 0.7 | – | 65% | –
Cc1cc(-n2cc(C(=O)C(C)C)nc2C)cc2ccc(O)nc12 | 0.6 | – | 24% | –
Cc1nc(C)n(-c2cc(C)c3nc(O)ccc3c2)c1C#N | 1.1 | – | 70% | Decrease in QA interval (Canis familiaris [8]): 15; Decrease in QA interval (Canis familiaris [9]): 11
Cc1cc(-n2cc(S(C)(=O)=O)nc2C)cc2ccc(O)nc12 | 0.3 | – | 25% | –
Cc1nc(C)n(-c2cc(C)c3nc(O)ccc3c2)c1Cl | 2.9 | 32% | – | Decrease in QA interval (Canis familiaris [2]): 10; Decrease in QA interval (Canis familiaris [4]): 12
Cc1[nH]c(=O)c(C#N)cc1-c1ccncc1 [MILRINONE] | 1.6 | – | – | Increase in dP/dTmax (Canis familiaris [13]): 46%; Decrease in QA interval (Canis familiaris [14]): 7; Decrease in QA interval (Canis familiaris [9]): 13
Cc1cn(-c2cc(C)c3[nH]c(=O)ccc3c2)c(C)n1 [NANTERINONE] | 7.6 | – | – | Increase in dP/dTmax (Canis familiaris [15]): 40%; Decrease in QA interval (Canis familiaris [9]): 16; Decrease in QA interval (Canis familiaris [16]): 17
